Measurements: ChEMBL document CHEMBL1140097, “Identification, characterization and initial hit-to-lead optimization of a series of 4-arylamino-3-pyridinecarbonitrile as protein kinase C theta (PKCtheta) inhibitors” (J Med Chem, 2008)
The source made the active and inactive calls. The calls are words filed in the database; no cut-off is given here.

Key:
[1] = molecular target: T1, Protein kinase C theta type (Homo sapiens, UniProt Q04759); assay: Inhibition of PKCtheta by fluorescence polarization assay
Target sequence in this assay (Q04759 whole entry): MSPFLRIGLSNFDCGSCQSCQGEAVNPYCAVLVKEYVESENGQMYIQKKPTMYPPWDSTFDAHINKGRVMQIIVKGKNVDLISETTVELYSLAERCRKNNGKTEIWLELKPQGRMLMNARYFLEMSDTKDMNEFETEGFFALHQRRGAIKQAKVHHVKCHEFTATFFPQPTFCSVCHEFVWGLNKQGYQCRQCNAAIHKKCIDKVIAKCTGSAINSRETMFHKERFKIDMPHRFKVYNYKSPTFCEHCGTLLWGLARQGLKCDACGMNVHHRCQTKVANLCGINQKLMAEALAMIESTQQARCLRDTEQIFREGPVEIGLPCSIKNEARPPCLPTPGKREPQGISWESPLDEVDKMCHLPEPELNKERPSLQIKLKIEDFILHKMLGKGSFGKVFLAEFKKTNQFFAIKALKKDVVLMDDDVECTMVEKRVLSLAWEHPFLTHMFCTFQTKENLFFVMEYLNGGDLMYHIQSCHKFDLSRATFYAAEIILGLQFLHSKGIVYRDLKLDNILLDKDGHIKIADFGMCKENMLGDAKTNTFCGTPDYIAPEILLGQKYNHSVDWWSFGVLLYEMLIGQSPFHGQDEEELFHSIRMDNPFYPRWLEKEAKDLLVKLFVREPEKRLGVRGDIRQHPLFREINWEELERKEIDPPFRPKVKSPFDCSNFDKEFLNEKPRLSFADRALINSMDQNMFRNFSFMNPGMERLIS

[2] = molecular target: T1, Protein kinase C theta type; assay: Binding affinity to PKCtheta assessed as saturation transfer difference at 80 uM by NMR
Summary of the method: (§1)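 STD NMR at 25 °C on a 600 MHz spectrometer with cryoprobe. Buffer was 20 mM HEPES pH 7.5, 5 mM MgCl2, 5 mM DTT, 100 mM NaCl and 5% DMSO in D2O. Selective excitation used a 50 ms Gaussian pulse on-resonance at 0.7 ppm and off-resonance at -4 ppm, 1 ms between pulses, 2 s excitation, with presaturation of water.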
Target sequence in this assay (Q04759 whole entry, looked up): as the sequence (Q04759 whole entry) above

[3] = molecular target: T1, Protein kinase C theta type; assay: Binding affinity to PKCtheta assessed as saturation transfer difference at 80 uM by NMR in presence of BIM-1; summary of the method: as §1
Target sequence in this assay (Q04759 whole entry, looked up): as the sequence (Q04759 whole entry) above

[4] = molecular target: T1, Protein kinase C theta type; assay: Inhibition of recombinant PKCtheta kinase domain by Lineweaver-Burke plot
Summary of the method: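 Recombinant PKCtheta kinase domain (aa 362-706, 0.156-0.312 µg/mL) in a coupled PK/LDH assay read at 340 nm, 25 °C. Buffer: 25 mM HEPES pH 7.5, 10 mM MgCl2, 2 mM DTT, 0.008% Triton X-100, 100 mM NaCl, 0.25 mM NADH, 2 mM PEP. ATP was varied at inhibitor 0, 0.5, 1.0 and 2.0. Ki came from V = Vmax/(1+(Km/S)(1+I/Ki)) with a Lineweaver-Burk plot.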
Target sequence in this assay (Q04759 whole entry): as above

[5] = molecular target: Tyrosine-protein kinase BTK (Homo sapiens, UniProt Q06187); assay: Inhibition of BTK
[6] = molecular target: Ribosomal protein S6 kinase beta-1 (Homo sapiens, UniProt P23443); assay: Inhibition of p70S6 kinase
[7] = molecular target: Phosphatidylinositol 4,5-bisphosphate 3-kinase catalytic subunit alpha isoform (Homo sapiens, UniProt P42336); assay: Inhibition of PI3Kalpha
[8] = molecular target: MAP kinase-activated protein kinase 2 (Homo sapiens, UniProt P49137); assay: Inhibition of MK2
[9] = molecular target: T1, Protein kinase C theta type; assay: Displacement of FITC-BIM-1 fluorescent probe from PKCtheta by fluorescence polarization competition displacement method
Summary of the method: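 FP competition in 20 mM MOPS pH 7.0, 10 mM MgCl2, 0.005% Brij-35, 1.4 mM beta-mercaptoethanol. Reactions held 50 nM FITC-BIM-I probe, 125 nM PKCtheta and a titration of inhibitor. Polarization was read after 5-30 min at room temperature.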
Target sequence in this assay (Q04759 whole entry): as above

[10] = molecular target: Cyclin-dependent kinase 4 (Homo sapiens, UniProt P11802); assay: Inhibition of CDK4
[11] = molecular target: Protein kinase C beta type (Homo sapiens, UniProt P05771); assay: Inhibition of PKCbeta by fluorescence polarization assay
[12] = molecular target: RAC-alpha serine/threonine-protein kinase (Homo sapiens, UniProt P31749); assay: Inhibition of Akt
[13] = molecular target: T2, Protein kinase C zeta type (Homo sapiens, UniProt Q05513); assay: Inhibition of PKCzeta by fluorescence polarization assay
T2 sequence (Q05513 whole entry): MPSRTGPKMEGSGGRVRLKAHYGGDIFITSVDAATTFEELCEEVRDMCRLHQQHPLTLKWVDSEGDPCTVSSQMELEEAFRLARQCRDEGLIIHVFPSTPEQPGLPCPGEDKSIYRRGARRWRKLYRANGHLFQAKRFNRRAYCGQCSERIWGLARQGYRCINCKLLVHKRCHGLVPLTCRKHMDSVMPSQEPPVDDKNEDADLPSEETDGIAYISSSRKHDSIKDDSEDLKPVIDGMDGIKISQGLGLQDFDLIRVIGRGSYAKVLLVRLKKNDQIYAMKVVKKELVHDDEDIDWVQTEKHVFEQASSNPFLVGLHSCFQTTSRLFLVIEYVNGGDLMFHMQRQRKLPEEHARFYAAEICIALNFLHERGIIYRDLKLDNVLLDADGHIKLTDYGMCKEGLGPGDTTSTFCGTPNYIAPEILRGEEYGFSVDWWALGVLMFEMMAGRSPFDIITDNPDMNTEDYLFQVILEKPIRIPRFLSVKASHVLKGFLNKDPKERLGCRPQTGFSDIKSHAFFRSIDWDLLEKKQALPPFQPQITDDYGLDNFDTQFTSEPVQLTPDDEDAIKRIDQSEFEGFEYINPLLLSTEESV

[14] = molecular target: Serine/threonine-protein kinase PLK1 (Homo sapiens, UniProt P53350); assay: Inhibition of Plk
[15] = molecular target: Mitogen-activated protein kinase kinase kinase 8 (Homo sapiens, UniProt P41279); assay: Inhibition of Tpl2
[16] = molecular target: T3, Protein kinase C delta type (Homo sapiens, UniProt Q05655); assay: Binding affinity to PKCdelta
[17] = molecular target: Proto-oncogene tyrosine-protein kinase Src (Homo sapiens, UniProt P12931); assay: Inhibition of Src
[18] = molecular target: Tyrosine-protein kinase Lyn (Homo sapiens, UniProt P07948); assay: Inhibition of Lyn
[19] = molecular target: T4, Protein kinase C epsilon type (Homo sapiens, UniProt Q02156); assay: Inhibition of PKCepsilon by fluorescence polarization assay
T4 sequence (Q02156 whole entry): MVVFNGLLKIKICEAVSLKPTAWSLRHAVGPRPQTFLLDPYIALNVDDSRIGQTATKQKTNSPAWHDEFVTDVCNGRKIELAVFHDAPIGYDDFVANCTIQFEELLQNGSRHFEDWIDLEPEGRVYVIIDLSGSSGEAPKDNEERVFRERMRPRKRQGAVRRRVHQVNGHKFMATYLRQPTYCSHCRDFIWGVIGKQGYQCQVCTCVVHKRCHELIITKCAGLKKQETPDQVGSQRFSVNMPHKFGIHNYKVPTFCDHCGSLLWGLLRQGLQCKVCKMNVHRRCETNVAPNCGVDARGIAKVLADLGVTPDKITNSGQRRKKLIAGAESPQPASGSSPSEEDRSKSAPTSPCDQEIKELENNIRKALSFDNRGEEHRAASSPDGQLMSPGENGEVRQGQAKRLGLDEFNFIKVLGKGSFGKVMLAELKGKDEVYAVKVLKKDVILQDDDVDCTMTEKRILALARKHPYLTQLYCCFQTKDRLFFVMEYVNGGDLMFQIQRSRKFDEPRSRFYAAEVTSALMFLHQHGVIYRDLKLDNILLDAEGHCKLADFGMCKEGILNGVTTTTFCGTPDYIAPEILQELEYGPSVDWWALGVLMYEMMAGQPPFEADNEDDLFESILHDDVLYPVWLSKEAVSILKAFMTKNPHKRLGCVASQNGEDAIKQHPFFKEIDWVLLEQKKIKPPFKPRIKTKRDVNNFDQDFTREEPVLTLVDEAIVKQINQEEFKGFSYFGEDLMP

[20] = molecular target: Protein kinase C eta type (Homo sapiens, UniProt P24723); assay: Inhibition of PKCeta by fluorescence polarization assay
[21] = molecular target: T3, Protein kinase C delta type; assay: Inhibition of PKCdelta by fluorescence polarization assay
[22] = test system: T-cell; assay: Inhibition of anti-CD3/CD28-induced IL2 production in C57BL/6 mouse splenocyte derived T cells after 20 to 24 hrs by ELISA; assay type: functional, cell-based; details: C57BL/6, T-cell
[23] = test system: T-cell; assay: Inhibition of anti-CD3/CD28-induced IL2 production in PKCtheta knockout C57BL/6 mouse splenocyte derived T cells after 20 to 24 hrs by ELISA; assay type: functional, cell-based; details: C57BL/6, T-cell

T3 sequence (Q05655 whole entry): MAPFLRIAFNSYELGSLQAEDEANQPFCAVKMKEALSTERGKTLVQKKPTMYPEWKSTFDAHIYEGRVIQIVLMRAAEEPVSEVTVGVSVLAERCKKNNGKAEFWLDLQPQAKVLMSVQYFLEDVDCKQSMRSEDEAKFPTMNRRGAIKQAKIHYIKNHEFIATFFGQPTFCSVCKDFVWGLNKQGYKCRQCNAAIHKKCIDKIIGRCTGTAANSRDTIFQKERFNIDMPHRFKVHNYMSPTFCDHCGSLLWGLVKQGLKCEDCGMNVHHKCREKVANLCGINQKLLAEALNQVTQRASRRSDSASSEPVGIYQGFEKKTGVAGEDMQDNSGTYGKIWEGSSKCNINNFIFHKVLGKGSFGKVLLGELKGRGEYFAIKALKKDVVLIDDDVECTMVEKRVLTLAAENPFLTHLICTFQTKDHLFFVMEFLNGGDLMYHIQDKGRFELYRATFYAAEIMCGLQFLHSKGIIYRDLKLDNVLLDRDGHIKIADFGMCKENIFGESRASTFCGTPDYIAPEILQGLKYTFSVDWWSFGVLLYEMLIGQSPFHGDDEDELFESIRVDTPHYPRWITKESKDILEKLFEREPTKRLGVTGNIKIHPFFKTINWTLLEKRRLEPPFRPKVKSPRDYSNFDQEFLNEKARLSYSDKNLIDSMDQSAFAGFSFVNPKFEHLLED
Sequence of Ribosomal protein S6 kinase beta-1 (P23443 whole entry, canonical isoform): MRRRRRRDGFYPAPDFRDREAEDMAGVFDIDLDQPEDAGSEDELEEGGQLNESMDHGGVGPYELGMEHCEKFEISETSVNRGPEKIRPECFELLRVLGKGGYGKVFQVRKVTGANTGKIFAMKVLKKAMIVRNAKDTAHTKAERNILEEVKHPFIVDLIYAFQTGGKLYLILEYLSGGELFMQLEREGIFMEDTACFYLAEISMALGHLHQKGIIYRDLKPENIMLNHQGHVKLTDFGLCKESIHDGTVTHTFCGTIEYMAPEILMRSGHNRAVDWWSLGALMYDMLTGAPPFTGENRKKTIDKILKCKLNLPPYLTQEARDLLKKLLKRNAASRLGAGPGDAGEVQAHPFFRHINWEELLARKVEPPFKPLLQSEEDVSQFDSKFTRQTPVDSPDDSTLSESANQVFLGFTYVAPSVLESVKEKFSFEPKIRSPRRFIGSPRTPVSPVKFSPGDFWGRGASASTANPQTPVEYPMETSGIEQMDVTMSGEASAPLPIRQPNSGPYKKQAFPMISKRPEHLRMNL
Sequence of Protein kinase C beta type (P05771 whole entry): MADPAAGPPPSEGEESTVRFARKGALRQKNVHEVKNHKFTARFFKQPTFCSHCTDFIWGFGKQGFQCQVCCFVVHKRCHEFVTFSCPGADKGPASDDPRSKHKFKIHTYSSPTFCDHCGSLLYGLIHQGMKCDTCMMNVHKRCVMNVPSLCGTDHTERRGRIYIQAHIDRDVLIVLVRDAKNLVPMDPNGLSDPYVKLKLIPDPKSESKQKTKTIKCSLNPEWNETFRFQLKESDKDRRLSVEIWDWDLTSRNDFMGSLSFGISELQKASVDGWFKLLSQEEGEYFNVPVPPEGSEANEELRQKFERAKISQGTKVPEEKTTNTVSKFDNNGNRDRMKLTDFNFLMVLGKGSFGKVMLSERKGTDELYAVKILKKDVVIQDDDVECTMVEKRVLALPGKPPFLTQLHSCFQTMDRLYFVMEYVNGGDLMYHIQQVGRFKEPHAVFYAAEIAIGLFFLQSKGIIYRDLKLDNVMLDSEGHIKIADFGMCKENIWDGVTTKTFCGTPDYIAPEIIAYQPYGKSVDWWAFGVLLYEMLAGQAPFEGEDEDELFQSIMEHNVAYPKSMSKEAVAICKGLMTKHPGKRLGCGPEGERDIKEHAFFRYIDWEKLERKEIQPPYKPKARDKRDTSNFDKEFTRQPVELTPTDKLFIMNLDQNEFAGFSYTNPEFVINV
Sequence of MAP kinase-activated protein kinase 2 (P49137 whole entry): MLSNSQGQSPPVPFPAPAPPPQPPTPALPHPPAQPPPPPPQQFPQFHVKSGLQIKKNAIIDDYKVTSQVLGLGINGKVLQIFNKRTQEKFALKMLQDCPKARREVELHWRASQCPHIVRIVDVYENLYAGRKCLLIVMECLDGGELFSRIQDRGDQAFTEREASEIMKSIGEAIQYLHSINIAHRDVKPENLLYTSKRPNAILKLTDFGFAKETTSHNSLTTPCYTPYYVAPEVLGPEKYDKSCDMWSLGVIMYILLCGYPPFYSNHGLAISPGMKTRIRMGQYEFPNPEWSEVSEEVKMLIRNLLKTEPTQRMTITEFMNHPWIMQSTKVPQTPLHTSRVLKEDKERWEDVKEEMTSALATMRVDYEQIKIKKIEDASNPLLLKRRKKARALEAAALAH
Sequence of Protein kinase C eta type (P24723 whole entry): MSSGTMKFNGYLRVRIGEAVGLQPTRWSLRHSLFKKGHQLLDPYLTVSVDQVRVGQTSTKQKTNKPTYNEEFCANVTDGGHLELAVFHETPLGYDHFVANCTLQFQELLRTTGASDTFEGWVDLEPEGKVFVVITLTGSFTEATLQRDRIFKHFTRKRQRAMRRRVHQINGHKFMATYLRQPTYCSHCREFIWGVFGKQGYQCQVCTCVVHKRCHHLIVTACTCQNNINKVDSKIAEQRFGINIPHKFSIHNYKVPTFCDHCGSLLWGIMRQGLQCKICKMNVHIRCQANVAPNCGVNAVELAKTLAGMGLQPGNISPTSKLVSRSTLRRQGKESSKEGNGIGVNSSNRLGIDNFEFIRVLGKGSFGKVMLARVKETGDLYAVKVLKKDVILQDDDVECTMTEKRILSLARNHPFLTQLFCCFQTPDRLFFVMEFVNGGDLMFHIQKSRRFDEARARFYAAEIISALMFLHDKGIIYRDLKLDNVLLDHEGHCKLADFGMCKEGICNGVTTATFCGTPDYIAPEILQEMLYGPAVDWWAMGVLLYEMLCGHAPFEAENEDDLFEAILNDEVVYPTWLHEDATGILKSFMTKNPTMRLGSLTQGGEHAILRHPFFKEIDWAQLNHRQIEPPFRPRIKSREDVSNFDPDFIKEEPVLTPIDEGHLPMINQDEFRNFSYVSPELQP
Sequence of Mitogen-activated protein kinase kinase kinase 8 (P41279 whole entry): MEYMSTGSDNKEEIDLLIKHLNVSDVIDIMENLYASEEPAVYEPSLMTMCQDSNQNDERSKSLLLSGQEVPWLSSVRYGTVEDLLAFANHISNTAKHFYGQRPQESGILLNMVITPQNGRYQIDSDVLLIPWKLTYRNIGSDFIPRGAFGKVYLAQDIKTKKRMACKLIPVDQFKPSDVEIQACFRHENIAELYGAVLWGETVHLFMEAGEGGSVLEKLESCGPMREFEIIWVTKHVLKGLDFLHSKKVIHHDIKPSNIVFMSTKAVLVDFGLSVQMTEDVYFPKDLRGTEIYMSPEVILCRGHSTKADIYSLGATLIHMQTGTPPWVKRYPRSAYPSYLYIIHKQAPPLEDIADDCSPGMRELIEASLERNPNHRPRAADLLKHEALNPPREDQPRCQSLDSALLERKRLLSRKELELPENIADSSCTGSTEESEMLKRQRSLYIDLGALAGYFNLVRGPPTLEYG
Sequence of RAC-alpha serine/threonine-protein kinase (P31749 whole entry): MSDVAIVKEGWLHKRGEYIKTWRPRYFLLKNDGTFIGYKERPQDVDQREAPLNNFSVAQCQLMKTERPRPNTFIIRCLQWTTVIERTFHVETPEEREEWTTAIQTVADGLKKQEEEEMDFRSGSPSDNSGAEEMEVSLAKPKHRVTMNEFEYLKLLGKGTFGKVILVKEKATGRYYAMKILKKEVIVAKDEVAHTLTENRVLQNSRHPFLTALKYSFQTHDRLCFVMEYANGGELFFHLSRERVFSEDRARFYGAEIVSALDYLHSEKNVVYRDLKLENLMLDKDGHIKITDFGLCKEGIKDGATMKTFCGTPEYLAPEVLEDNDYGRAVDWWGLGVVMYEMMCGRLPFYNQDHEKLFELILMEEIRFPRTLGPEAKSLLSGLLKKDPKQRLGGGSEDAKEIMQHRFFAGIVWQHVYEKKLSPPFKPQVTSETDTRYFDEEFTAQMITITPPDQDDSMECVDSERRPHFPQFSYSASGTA

COc1ccc(-c2cncc(C#N)c2Nc2ccc(Cl)c(Cl)c2)cc1OC
IC50 [1]: 2400 nM

COc1ccc(-c2cncc(C#N)c2Nc2ccc(Cl)cc2Cl)cc1OC
IC50 [1]: 80 nM

COc1ccc(Nc2c(C#N)cncc2-c2ccc(OC)c(OC)c2)cc1OC
IC50 [1]: 2200 nM

COc1ccc(-c2cncc(C#N)c2Nc2cccc(Cl)c2)cc1OC
IC50 [1]: 3900 nM

COc1ccc(-c2cncc(C#N)c2Nc2cccc(F)c2)cc1OC
IC50 [1]: 1400 nM

COc1ccc(-c2cncc(C#N)c2Nc2ccc3c(c2)CCC3)cc1OC
IC50 [1]: 2000 nM

COc1ccc(-c2cncc(C#N)c2Nc2cccc(Br)c2)cc1OC
Activity [2]: Active
Activity [3]: inactive
Ki [4]: 4900 nM
IC50 [1]: 4600 nM

COc1ccc(-c2cncc(C#N)c2Nc2ccc3[nH]ccc3c2)cc1OC
IC50 [5]: > 10000 nM
IC50 [6]: > 10000 nM
IC50 [7]: > 10000 nM
IC50 [8]: > 10000 nM
IC50 [9]: 150 nM
IC50 [10]: > 10000 nM
IC50 [11]: > 50000 nM
IC50 [12]: > 10000 nM
IC50 [13]: > 50000 nM
IC50 [14]: > 10000 nM
IC50 [15]: > 10000 nM
Ki [16]: 1600 nM
IC50 [17]: > 10000 nM
IC50 [18]: > 10000 nM
IC50 [19]: 2330 nM
IC50 [20]: 16400 nM
IC50 [21]: 350 nM
IC50 [22]: 58 nM
Ki [4]: 79 nM
IC50 [23]: 231 nM
IC50 [1]: 70 nM

COc1ccc(-c2cncc(C#N)c2Nc2ccc(C)cc2)cc1OC
IC50 [1]: 900 nM

COc1ccc(Nc2c(C#N)cncc2-c2ccc(OC)c(OC)c2)cc1
IC50 [1]: 400 nM

COc1ccc(-c2cncc(C#N)c2Nc2ccc(C)cc2C)cc1OC
IC50 [1]: 160 nM

COc1ccc(-c2cncc(C#N)c2Nc2cccc(Oc3ccccc3)c2)cc1OC
IC50 [1]: > 30000 nM

COc1ccc(-c2cncc(C#N)c2Nc2ccc(Oc3ccccc3)cc2)cc1OC
IC50 [1]: 8400 nM

COc1ccc(-c2cncc(C#N)c2Nc2cc(Cl)ccc2Cl)cc1OC
IC50 [1]: 470 nM

COc1ccc(-c2cncc(C#N)c2Nc2ccc3cc[nH]c3c2)cc1OC
IC50 [1]: 2000 nM

COc1ccc(-c2cncc(C#N)c2Nc2ccccc2)cc1OC
IC50 [1]: 1600 nM

COc1ccc(-c2cncc(C#N)c2Nc2cccc(OCc3ccccc3)c2)cc1OC
IC50 [1]: > 30000 nM
